{"source": "ChEMBL document CHEMBL4229442", "about": "“Anti-acute myeloid leukemia activity of 2-chloro-3-alkyl-1,4-naphthoquinone derivatives through inducing mtDNA damage and GSH depletion” (Bioorg Med Chem, 2018)", "key": {"[1]": {"assay": "Selectivity index, ratio of IC50 for human WI38 cells to IC50 for HL60 cells", "type": "toxicity", "conditions": "WI38 cells versus HL60 cells, read-out: Ratio IC50", "outline": "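SI = IC50 in WI-38 fetal lung fibroblasts / IC50 in HL-60, both after 48 h. MTT assay: 1 × 10^4 cells per well in triplicate, 48 h at 37 °C, absorbance at 570 nm. IC50 are mean ± SE from at least three independent experiments.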"}, "HL-60 [2]": {"test_system": "HL-60", "assay": "Cell cycle arrest in human HL60 cells assessed as accumulation at G0/G1 phase at 6 uM after 48 hrs by propidium iodide staining based flow cytometry (reference value: 55.31%)", "type": "functional"}, "HL-60 [3]": {"test_system": "HL-60", "assay": "Cell cycle arrest in human HL60 cells assessed as accumulation at S phase at 9 uM after 24 hrs by propidium iodide staining based flow cytometry (reference value: 34.43%)", "type": "functional"}, "HL-60 [4]": {"test_system": "HL-60", "assay": "Induction of apoptosis in human HL60 cells assessed as late apoptotic/necrotic cells at 6 uM after 24 hrs by Annexin-V-FITC/propidium iodide staining based flow cytometry (reference value: 0.81%)", "type": "functional", "outline": "(§1)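 5×10^5 HL-60 cells in 6-well plates, treated at 3, 6 or 9 µM for 24 or 48 h. Cells were stained with Annexin V-FITC/PI and read by flow cytometry. Early apoptotic cells were taken as Annexin+/PI− and late apoptotic or necrotic cells as Annexin+/PI+.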"}, "HL-60 [5]": {"test_system": "HL-60", "assay": "Induction of apoptosis in human HL60 cells assessed as early apoptotic cells at 3 uM after 24 hrs by Annexin-V-FITC/propidium iodide staining based flow cytometry (reference value: 2.91%)", "type": "functional", "outline": "as §1"}, "HL-60 [6]": {"test_system": "HL-60", "assay": "Induction of mitochondrial dysfunction in human HL60 cells assessed as reduction in ATP level at 3 uM after 24 hrs by luminescence assay relative to control", "type": "functional", "design": "scale not given: the % may be the effect or the level left", "outline": "(§2)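 HL-60 cells were treated at 3, 6 or 9 µM for 12 or 24 h, then lysed in ice-cold buffer and spun at 12000g for 10 min at 4 °C. Supernatant ATP was measured by luciferase–luciferin luminescence and expressed relative to control, as mean ± SE.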"}, "HL-60 [7]": {"test_system": "HL-60", "assay": "Cell cycle arrest in human HL60 cells assessed as accumulation at S phase at 6 uM after 48 hrs by propidium iodide staining based flow cytometry (reference value: 37.5%)", "type": "functional"}, "HL-60 [8]": {"test_system": "HL-60", "assay": "Cell cycle arrest in human HL60 cells assessed as accumulation at S phase at 3 uM after 24 hrs by propidium iodide staining based flow cytometry (reference value: 34.43%)", "type": "functional"}, "HL-60 [9]": {"test_system": "HL-60", "assay": "Induction of reactive oxygen species generation in human HL60 cells at 3 to 6 uM after 6 hrs in presence of BSO by DCFH-DA probe based fluorescence microscopic analysis", "type": "functional, cell-based", "outline": "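HL-60 cells pretreated with 50 μM BSO for 24 h to lower GSH, then exposed to compound for an additional 6 h. ROS probed with 10 μM DCFH-DA in FBS-free medium, 30 min, 37 °C, dark; imaged by inverted fluorescence microscopy and compared with BSO-untreated cells.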"}, "HL-60 [10]": {"test_system": "HL-60", "assay": "Cytotoxicity against mtDNA deficient human HL60 cells assessed as reduction in cell viability at 2.5 to 10 uM after 48 hrs by MTT assay", "type": "functional, cell-based", "outline": "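HL-60 ρ0 cells were made by growing cells in 50 ng/ml EtBr for 14 doublings and confirmed by absence of mitochondrial EtBr fluorescence. They were treated alongside parental HL-60 for 48 h. Viability was measured by MTT at 570 nm, mean ± SE from triplicates.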"}, "HL-60 [11]": {"test_system": "HL-60", "assay": "Induction of mitochondrial DNA damage in human HL60 cells assessed as down regulation of polymerase gamma expression at 9 uM after 24 hrs by Western blot analysis relative to control", "type": "functional", "outline": "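5×10^5 HL-60 cells were treated at 3, 6 or 9 µM for 24 h. Lysate protein (20–40 µg) was run on 12% SDS-PAGE and blotted to PVDF. mt-TFA and polymerase γ were probed with specific antibodies, detected by chemiluminescence and quantified by densitometry against control. Blots are representative of three independent experiments.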"}, "HL-60 [12]": {"test_system": "HL-60", "assay": "Induction of reactive oxygen species generation in human HL60 cells at 3 to 6 uM after 6 hrs by DCFH-DA probe based fluorescence microscopic analysis", "type": "functional, cell-based", "outline": "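5 × 10^5 HL-60 cells exposed 6 h, then switched to FBS-free medium with 10 μM DCFH-DA for 30 min at 37 °C in the dark; green DCF fluorescence imaged by inverted fluorescence microscopy.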"}, "HepG2": {"test_system": "HepG2", "assay": "Cytotoxicity against human HepG2 cells after 48 hrs by MTT assay", "type": "functional, cell-based", "conditions": "HepG2, 48 h", "outline": "(§3)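 1×10^4 cells per well, in triplicate, were exposed to compound for 48 h (HL-60 also 24 h) at 37 °C. Viability was read by MTT at 570 nm absorbance. IC50 is mean ± SE from at least three independent experiments. Cells were kept in DMEM with 10% FBS under 5% CO2.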"}, "HL-60 [13]": {"test_system": "HL-60", "assay": "Induction of mitochondrial dysfunction in human HL60 cells assessed as reduction in ATP level at 9 uM after 24 hrs by luminescence assay relative to control", "type": "functional", "design": "scale not given: the % may be the effect or the level left", "outline": "as §2"}, "HL-60 [14]": {"test_system": "HL-60", "assay": "Cell cycle arrest in human HL60 cells assessed as accumulation at S phase at 9 uM after 48 hrs by propidium iodide staining based flow cytometry (reference value: 37.5%)", "type": "functional"}, "HL-60 [15]": {"test_system": "HL-60", "assay": "Cell cycle arrest in human HL60 cells assessed as accumulation at G0/G1 phase at 6 uM after 24 hrs by propidium iodide staining based flow cytometry (reference value: 58.37%)", "type": "functional"}, "HL-60 [16]": {"test_system": "HL-60", "assay": "Induction of apoptosis in human HL60 cells assessed as late apoptotic/necrotic cells at 9 uM after 24 hrs by Annexin-V-FITC/propidium iodide staining based flow cytometry (reference value: 1.38%)", "type": "functional", "outline": "as §1"}, "HL-60 [17]": {"test_system": "HL-60", "assay": "Cell cycle arrest in human HL60 cells assessed as accumulation at G2/M phase at 6 uM after 24 hrs by propidium iodide staining based flow cytometry (reference value: 7.2%)", "type": "functional"}, "WI-38": {"test_system": "WI-38", "assay": "Cytotoxicity against human WI38 cells after 48 hrs by MTT assay", "type": "functional, cell-based", "conditions": "WI-38, 48 h", "outline": "as §3"}, "A549": {"test_system": "A549", "assay": "Cytotoxicity against human A549 cells after 48 hrs by MTT assay", "type": "functional, cell-based", "conditions": "A549, 48 h", "outline": "as §3"}, "HL-60 [18]": {"test_system": "HL-60", "assay": "Cell cycle arrest in human HL60 cells assessed as accumulation at S phase at 3 uM after 48 hrs by propidium iodide staining based flow cytometry (reference value: 37.5%)", "type": "functional"}, "HL-60 [19]": {"test_system": "HL-60", "assay": "Induction of apoptosis in human HL60 cells assessed as late apoptotic/necrotic cells at 6 uM after 24 hrs by Annexin-V-FITC/propidium iodide staining based flow cytometry (reference value: 1.38%)", "type": "functional", "outline": "as §1"}, "HL-60 [20]": {"test_system": "HL-60", "assay": "Induction of apoptosis in human HL60 cells assessed as early apoptotic cells at 6 uM after 24 hrs by Annexin-V-FITC/propidium iodide staining based flow cytometry (reference value: 3.38%)", "type": "functional", "outline": "as §1"}, "HL-60 [21]": {"test_system": "HL-60", "assay": "Induction of apoptosis in human HL60 cells assessed as early apoptotic cells at 6 uM after 24 hrs by Annexin-V-FITC/propidium iodide staining based flow cytometry (reference value: 2.91%)", "type": "functional", "outline": "as §1"}, "HL-60 [22]": {"test_system": "HL-60", "assay": "Cell cycle arrest in human HL60 cells assessed as accumulation at G0/G1 phase at 3 uM after 24 hrs by propidium iodide staining based flow cytometry (reference value: 58.37%)", "type": "functional"}, "HL-60 [23]": {"test_system": "HL-60", "assay": "Induction of apoptosis in human HL60 cells assessed as late apoptotic/necrotic cells at 3 uM after 24 hrs by Annexin-V-FITC/propidium iodide staining based flow cytometry (reference value: 0.81%)", "type": "functional", "outline": "as §1"}}, "note": "Calls of active or inactive are those of the source. The calls are words filed in the database; no cut-off is given here.", "data": [{"smiles": "CCC1=C(Cl)C(=O)c2cc(OC)c(OC)c(OC)c2C1=O", "values": [{"measurement": "selectivity ratio", "setting": "[1]", "result": 8.07}, {"measurement": "Activity", "setting": "HL-60 [2]", "result": 24.28, "unit": "%"}, {"measurement": "Activity", "setting": "HL-60 [3]", "result": 46.07, "unit": "%"}, {"measurement": "Activity", "setting": "HL-60 [4]", "result": 6.89, "unit": "%"}, {"measurement": "Activity", "setting": "HL-60 [5]", "result": 6.11, "unit": "%"}, {"measurement": "Activity", "setting": "HL-60 [6]", "result": 23, "unit": "%"}, {"measurement": "Activity", "setting": "HL-60 [7]", "result": 47.91, "unit": "%"}, {"measurement": "Activity", "setting": "HL-60 [8]", "result": 35.92, "unit": "%"}, {"measurement": "Activity", "setting": "HL-60 [9]", "result": "Active"}, {"measurement": "Activity", "setting": "HL-60 [10]", "result": "Active"}, {"measurement": "Activity", "setting": "HL-60 [11]", "result": 32, "unit": "%"}, {"measurement": "Activity", "setting": "HL-60 [12]", "result": "Active"}, {"measurement": "IC50", "setting": "HepG2", "result": 15.4, "unit": "µM"}, {"measurement": "Activity", "setting": "HL-60 [13]", "result": 46, "unit": "%"}, {"measurement": "Activity", "setting": "HL-60 [14]", "result": 28.88, "unit": "%"}, {"measurement": "Activity", "setting": "HL-60 [15]", "result": 48.64, "unit": "%"}, {"measurement": "Activity", "setting": "HL-60 [16]", "result": 55.6, "unit": "%"}, {"measurement": "Activity", "setting": "HL-60 [17]", "result": 12.66, "unit": "%"}, {"measurement": "IC50", "setting": "WI-38", "result": 23.8, "unit": "µM"}, {"measurement": "IC50", "setting": "A549", "result": 17.9, "unit": "µM"}, {"measurement": "Activity", "setting": "HL-60 [18]", "result": 38.09, "unit": "%"}, {"measurement": "Activity", "setting": "HL-60 [19]", "result": 8.12, "unit": "%"}, {"measurement": "Activity", "setting": "HL-60 [20]", "result": 19.01, "unit": "%"}, {"measurement": "Activity", "setting": "HL-60 [21]", "result": 12.1, "unit": "%"}, {"measurement": "Activity", "setting": "HL-60 [22]", "result": 53.16, "unit": "%"}, {"measurement": "Activity", "setting": "HL-60 [23]", "result": 1.83, "unit": "%"}]}]}
